Data set [1] can be described thus: Toxicity in BALB/c nude mouse xenografted with human HCT-116 cells assessed as concentrated nucleus in liver at 11.17 mg/kg, ip administered once for every 7 days for 14 days by H and E staining based assay. The data set is classed as organism-based. The following applies: in vivo, 336 h, time 14 day. Summed up: (§1)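 At the end of the 14-day ip xenograft study (HCT116, BALB/c nude), heart and liver were collected from vehicle and molar-equivalent dose groups. Tissues fixed in 10% formalin in PBS and stained with H&E. Liver examined at 400×, heart at 100×.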
On the technique in general: In xenograft studies the graft and the host belong to different species.

The nature of data set [2]: Toxicity in BALB/c nude mouse xenografted with human HCT-116 cells assessed as reduction in body weight at 11.1 mg/kg, ip administered once for every 7 days for 14 days relative to control. Type of data set: organism-based. The note with it: in vivo, 336 h, time 14 day. Further details: scale not given: the % may be the effect or the level left. Summed up:
(§2)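 HCT116 s.c. xenografts in male BALB/c nude mice, n = 6 per group. Dosing was ip once every 7 days for 2 weeks in DMSO/castor oil/ethanol/saline; vehicle controls got solvent. Body weight recorded every other day or every three days. Weight loss taken at day 14. Mean ± SD.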

The nature of data set [3]: Toxicity in BALB/c nude mouse xenografted with human HCT-116 cells assessed as reduction in body weight at 22.2 mg/kg, ip administered once for every 7 days for 14 days relative to control. Type of data set: organism-based. Further details: scale not given: the % may be the effect or the level left. The note with it: in vivo, 336 h, time 14 day. Summed up: as §2
Data set [4] concerns CCD-18Co. The data set is described as follows: Cytotoxicity against human CCD-18Co cells assessed as reduction in cell viability after 72 hrs by MTT assay. Type of data set: cell-based. In outline:
(§3)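 Cells seeded at 5000/well and precultured 1 day. HCT116 grown in McCoy's 5A + 10% FBS; SW620 and HEK293 in DMEM + 10% FBS; CCD18Co in DMEM + 15% FBS. Compounds from 0.1 M DMSO stocks were tested at 10^-10 to 10^-4 mol/L in sixplicate: HCT116 and HEK293 for 48 h, SW620 and CCD18Co for 72 h, at 37 °C, 5% CO2. MTT (5 mg/mL) added for 4 h, then A570 read; IC50 estimated.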
(Tetrazolium assays rely on reduction of a dye to a coloured formazan, in cell work by metabolically active cells.)

Data set [5] deals with HCT-116. The data set is described as follows: Antitumour activity against human HCT-116 cells xenografted in BALB/c nude mouse assessed as tumour growth inhibition at 5.55 mg/kg, ip administered once for every 7 days for 14 days relative to control. The data set is classed as functional. The following applies: HCT-116, ip, 336 h, time 14 day, read-out: TGI. Summed up: (§4)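 Male BALB/c nude mice received s.c. HCT116 cells (2 × 10^6 in 0.2 mL PBS). Once tumours reached 100-200 mm3, mice were randomized into groups of six. Dosing was ip, 0.1 mL/10 g, once every 7 days, in DMSO 0.5%/castor oil 5%/ethanol 5%/saline 89.5%; vehicle controls got solvent. Caliper volume V = L×W²×0.52 read every 2-3 days. Tumours excised and weighed on day 14.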

Data set [6] in a line: Toxicity in BALB/c nude mouse xenografted with human HCT-116 cells assessed as reduction in body weight at 5.5 mg/kg, ip administered once for every 7 days for 14 days relative to control. The data set is classed as organism-based. Further details: scale not given: the % may be the effect or the level left. The note with it: in vivo, 336 h, time 14 day. In outline:
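HCT116 cells (2 × 10^6 in 0.2 mL PBS) inoculated subcutaneously into male BALB/c nude mice; at mean tumor volume 100-200 mm3, randomized, six mice per group. Dosed intraperitoneally once every 7 days in DMSO (0.5%)/castor oil (5%)/ethanol (5%)/saline (89.5%), 0.1 mL per 10 g; vehicle controls received solvent. Body weight monitored every other day or three days; mice weighed on day 14.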

Data set [7] concerns HCT-116. Put plainly: Cytotoxicity against human HCT-116 cells assessed as reduction in cell viability after 48 hrs by MTT assay. The data set is classed as functional, cell-based. The following applies: HCT-116, 48 h. Summed up: as §3
Data set [8] can be described thus: Half life in Sprague-Dawley rat plasma t 50 ug/ml up to 72 hrs by RP-HPLC analysis. The data set is classed as ADME, cell-free. The note with it: dose 50 µg/ml.
Data set [9] is described as follows: Toxicity in BALB/c nude mouse xenografted with human HCT-116 cells assessed as disordered myocardial fiber in heart at 11.17 mg/kg, ip administered once for every 7 days for 14 days by H and E staining based assay. Type of data set: organism-based. The note with it: in vivo, 336 h, time 14 day. Summed up:
as §1

Data set [10] relates to HCT-116. Put plainly: Antitumour activity against human HCT-116 cells xenografted in ip dosed BALB/c nude mouse assessed as tumour growth inhibition administered once for every 7 days for 14 days. Type of data set: functional, organism-based. The following applies: time 14.0 day. Summed up:
as §4

In data set [11] the test system is HCT-116. The data set is described as follows: Antitumour activity against human HCT-116 cells xenografted in BALB/c nude mouse assessed as tumour growth inhibition at 22.2 mg/kg, ip administered once for every 7 days for 14 days relative to control. The data set is classed as functional. The following applies: HCT-116, ip, 336 h, time 14 day, read-out: TGI. Summed up: as §4

Data set [12] in a line: Half life of compound in PBS buffer at pH 7.4 at 50 ug/ml up to 72 hrs by RP-HPLC analysis. The data set is classed as physicochemical. The note with it: dose 50 µg/ml.
Data set [13] is described as follows: Toxicity in BALB/c nude mouse xenografted with human HCT-116 cells assessed as inflammatory cell invasion in heart at 11.17 mg/kg, ip administered once for every 7 days for 14 days by H and E staining based assay. The note with it: in vivo, 336 h, time 14 day. The data set is classed as organism-based. Summed up:
as §1

Data set [14] is described as follows: Toxicity in BALB/c nude mouse xenografted with human HCT-116 cells assessed as necrosis in liver at 11.17 mg/kg, ip administered once for every 7 days for 14 days by H and E staining based assay. The data set is classed as organism-based. The following applies: in vivo, 336 h, time 14 day. Summed up: as §1
In data set [15] the test system is HEK293. The data set is described as follows: Cytotoxicity against HEK293 cells assessed as reduction in cell viability after 48 hrs by MTT assay. Type of data set: cell-based. The following applies: Homo sapiens, HEK293, 48 h. In outline: as §3
Data set [16] deals with SW-620. The data set is described as follows: Cytotoxicity against human SW-620 cells assessed as reduction in cell viability after 72 hrs by MTT assay. The data set is classed as functional, cell-based. The note with it: SW-620, 72 h. Summed up: as §3
The subject of data set [17] is HCT-116. Put plainly: Antitumour activity against human HCT-116 cells xenografted in BALB/c nude mouse assessed as tumour growth inhibition at 11.1 mg/kg, ip administered once for every 7 days for 14 days relative to control. The data set is classed as functional. The following applies: HCT-116, ip, 336 h, time 14 day, read-out: TGI. Summed up:
as §4

pIC50: −log10 of the molar value. Residues, ends and D or L forms follow the SMILES beside them. *: point of attachment. X2 = CC(=O)O[C@@]12CO[C@@H]1C[C@H](O)[C@@]1(C)C(=O)[C@H](O)C3=C(C)[C@@H](OC(=O)[C@H](OC(=O)OCc4ccc(N*)cc4)[C@@H](NC(=O)OC(C)(C)C(F)(F)F)c4ccccc4)C[C@@](O)([C@@H](OC(=O)c4cccc(F)c4)[C@H]21)C3(C)C

Usually pIC50 stands for the negative decadic logarithm of the IC50, by convention in mol/L. As usually defined, the half-life is the time needed for the level to fall by half in the phase considered. As for `CC[C@H](C)[C@H](NC(=O)CNC(=O)[C@H](CCC(N)=O)NC(=O)[C@@H]1CCCN1C(=O)CNC(C)=O)C(=O)N[C@@H](C)C(=O)N[C@@H](CCSC)C(=O)N[C@@H](CCC(N)=O)C(=O)N[C@@H](CC(C)C)C(=O)Nc1ccc(COC(=O)O[C@@H](C(=O)O[C@H]2C[C@@]3(O)[C@@H](OC(=O)c4cccc(F)c4)[C@@H]4[C@]5(OC(C)=O)CO[C@@H]5C[C@H](O)[C@@]4(C)C(=O)[C@H](O)C(=C2C)C3(C)C)[C@@H](NC(=O)OC(C)(C)C(F)(F)F)c2ccccc2)cc1` (Ac-GPQGIAMQL-X2), the Activity result in [1] was “Non-Toxic”; in data set [2] it was 8.5%; in [3] it was 8.7%; in data set [6], 4.6%; in [9], “Non-Toxic”; in data set [13], “Non-Toxic”. Besides, the Activity entry in [14] is “Non-Toxic”. Moreover, the pIC50 in data set [4] was less than 3.70; in data set [7] it was 8.55; in data set [15], 4.06; in data set [16], 5.18. In addition, the inhibition in vivo at 5.55 mg/kg in data set [5] stood at 30.5%. The figures for the half-life at 50 ug/ml in data set [8] and in data set [12] were 43.8 h and more than 72 h, respectively. Besides, the TGI entry in [10] was “Dose-dependent effect”. In data set [11], the inhibition in vivo at 22.2 mg/kg came to 46.3%. Further, in [17], the inhibition in vivo at 11.1 mg/kg came out at 35.2%.

Values taken from ChEMBL document CHEMBL4680238, “Novel octapeptide-DTX prodrugs targeting MMP-7 as effective agents for the treatment of colorectal cancer with lower systemic toxicity” (Eur J Med Chem, 2020).
